In brackets after ≈: the same amount, converted by molar mass. Activity calls are given as the source filed them. The calls are words filed in the database; no cut-off is given here.
Key:
[1] = system: Bacillus cereus; experiment: Antimicrobial activity against Bacillus cereus at 10 ug/disk after 24 hrs by disk diffusion assay; type: functional
Method in brief: (§1)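 Disc diffusion on 4 mm filter discs. Bacteria are grown overnight in LB at 28 C, then adjusted in saline to 1.0 × 10^5 cfu/ml. The suspension is mixed into top agar over peptone agar plates. Plates are incubated 24 h at 28 C, and growth-inhibition zone diameter is measured. Streptomycin and ampicillin controls are applied from a 1 mg/ml stock. Tests are done in duplicate.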

[2] = system: Listeria monocytogenes; experiment: Antimicrobial activity against Listeria monocytogenes at 1 umol/spot after 18 hrs by TLC-bioautographic method; type: functional
Method in brief: (§2)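 TLC bioautography. Samples are spotted on silica gel TLC plates, then sprayed with bacteria (1.0 × 10^5 cfu/ml) in tryptic soy broth. Plates are incubated 18 h at 37 C and sprayed with 3% aqueous p-iodonitrotetrazolium violet. After a further 3 h, growth is stopped with 70% EtOH. White zones on a pink background are scored as inhibition-zone diameter with standard errors.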

[3] = system: Enterobacter cloacae; experiment: Antimicrobial activity against Enterobacter cloacae at 10 ug/disk after 24 hrs by disk diffusion assay; type: functional; method in brief: as §1
[4] = system: Listeria monocytogenes; experiment: Antimicrobial activity against Listeria monocytogenes after 24 hrs by microdilution technique; type: functional
Method in brief: (§3)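 Broth microdilution in LB medium. Inoculum is 1.0 × 10^4 cfu per well, from a saline-adjusted suspension of 1.0 × 10^5 cfu/ml. Compounds are dissolved in DMSO. Incubated 24 h at 28 C. MIC is the lowest concentration with no visible growth under a binocular microscope. MBC is read by subculture into fresh broth for 72 h, with no growth taken as 99.5% kill. OD is read at 655 nm.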

[5] = system: Micrococcus flavus; experiment: Antimicrobial activity against Micrococcus flavus after 24 hrs by microdilution technique; type: functional; method in brief: as §3
[6] = system: Escherichia coli; experiment: Antimicrobial activity against Escherichia coli at 1 umol/disk after 24 hrs by disk diffusion assay; type: functional; method in brief: as §1
[7] = system: Enterobacter cloacae; experiment: Antimicrobial activity against Enterobacter cloacae at 1 umol/disk after 24 hrs by disk diffusion assay; type: functional; method in brief: as §1
[8] = system: Listeria monocytogenes; experiment: Antimicrobial activity against Listeria monocytogenes at 1 umol/disk after 24 hrs by disk diffusion assay; type: functional; method in brief: as §1
[9] = system: Pseudomonas aeruginosa; experiment: Antimicrobial activity against Pseudomonas aeruginosa at 1 umol/spot after 18 hrs by TLC-bioautographic method; type: functional; method in brief: as §2
[10] = system: Pseudomonas aeruginosa; experiment: Antimicrobial activity against Pseudomonas aeruginosa at 10 ug/disk after 24 hrs by disk diffusion assay; type: functional; method in brief: as §1
[11] = system: Bacillus cereus; experiment: Antimicrobial activity against Bacillus cereus after 24 hrs by microdilution technique; type: functional; method in brief: as §3
[12] = system: Bacillus cereus; experiment: Antimicrobial activity against Bacillus cereus at 1 umol/spot after 18 hrs by TLC-bioautographic method; type: functional; method in brief: as §2
[13] = system: Enterobacter cloacae; experiment: Antimicrobial activity against Enterobacter cloacae at 1 umol/spot after 18 hrs by TLC-bioautographic method; type: functional; method in brief: as §2
[14] = system: Salmonella typhimurium; experiment: Antimicrobial activity against Salmonella Typhimurium at 1 umol/spot after 18 hrs by TLC-bioautographic method; type: functional, Salmonella enterica subsp. enterica serovar Typhimurium; method in brief: as §2
[15] = system: Pseudomonas aeruginosa; experiment: Antimicrobial activity against Pseudomonas aeruginosa after 24 hrs by microdilution technique; type: functional; method in brief: as §3
[16] = system: Salmonella typhimurium; experiment: Antimicrobial activity against Salmonella Typhimurium at 10 ug/disk after 24 hrs by disk diffusion assay; type: functional, organism-based; settings: Salmonella enterica subsp. enterica serovar Typhimurium; method in brief: as §1
[17] = system: Micrococcus flavus; experiment: Antimicrobial activity against Micrococcus flavus at 1 umol/spot after 18 hrs by TLC-bioautographic method; type: functional; method in brief: as §2
[18] = system: Salmonella typhimurium; experiment: Antimicrobial activity against Salmonella Typhimurium after 24 hrs by microdilution technique; type: functional, Salmonella enterica subsp. enterica serovar Typhimurium; settings: Salmonella enterica; method in brief: as §3
[19] = system: Enterobacter cloacae; experiment: Antimicrobial activity against Enterobacter cloacae after 24 hrs by microdilution technique; type: functional; method in brief: as §3
[20] = system: Escherichia coli; experiment: Antimicrobial activity against Escherichia coli at 10 ug/disk after 24 hrs by disk diffusion assay; type: functional; method in brief: as §1
[21] = system: Staphylococcus aureus; experiment: Antimicrobial activity against Staphylococcus aureus at 10 ug/disk after 24 hrs by disk diffusion assay; type: functional; method in brief: as §1
[22] = system: Escherichia coli; experiment: Antimicrobial activity against Escherichia coli after 24 hrs by microdilution technique; type: functional; method in brief: as §3
[23] = system: Staphylococcus aureus; experiment: Antimicrobial activity against Staphylococcus aureus at 1 umol/spot after 18 hrs by TLC-bioautographic method; type: functional; method in brief: as §2
[24] = system: Micrococcus flavus; experiment: Antimicrobial activity against Micrococcus flavus at 10 ug/disk after 24 hrs by disk diffusion assay; type: functional; settings: for zone of inhibition at 10 µg/disc: read-out: IZ; method in brief: as §1
[25] = system: Salmonella typhimurium; experiment: Antimicrobial activity against Salmonella Typhimurium at 1 umol/disk after 24 hrs by disk diffusion assay; type: functional, organism-based; settings: Salmonella enterica subsp. enterica serovar Typhimurium; method in brief: as §1
[26] = system: Micrococcus flavus; experiment: Antimicrobial activity against Micrococcus flavus at 1 umol/disk after 24 hrs by disk diffusion assay; type: functional; method in brief: as §1
[27] = system: Staphylococcus aureus; experiment: Antimicrobial activity against Staphylococcus aureus after 24 hrs by microdilution technique; type: functional; method in brief: as §3
[28] = system: Pseudomonas aeruginosa; experiment: Antimicrobial activity against Pseudomonas aeruginosa at 1 umol/disk after 24 hrs by disk diffusion assay; type: functional; method in brief: as §1
[29] = system: Bacillus cereus; experiment: Antimicrobial activity against Bacillus cereus at 1 umol/disk after 24 hrs by disk diffusion assay; type: functional; method in brief: as §1
[30] = system: Escherichia coli; experiment: Antimicrobial activity against Escherichia coli at 1 umol/spot after 18 hrs by TLC-bioautographic method; type: functional; method in brief: as §2
[31] = system: Listeria monocytogenes; experiment: Antimicrobial activity against Listeria monocytogenes at 10 ug/disk after 24 hrs by disk diffusion assay; type: functional; method in brief: as §1
[32] = system: Staphylococcus aureus; experiment: Antimicrobial activity against Staphylococcus aureus at 1 umol/disk after 24 hrs by disk diffusion assay; type: functional; method in brief: as §1

SMILES	inhibition zone (IZ) [1]	inhibition zone (IZ) [2]	inhibition zone (IZ) [3]	MBC [4]	MIC [4]	MBC [5]	MIC [5]	inhibition zone (IZ) [6]	inhibition zone (IZ) [7]	inhibition zone (IZ) [8]	inhibition zone (IZ) [9]	inhibition zone (IZ) [10]	MBC [11]	MIC [11]	inhibition zone (IZ) [12]	inhibition zone (IZ) [13]	MBC [15]	MIC [15]	inhibition zone (IZ) [16]	inhibition zone (IZ) [17]	further results
CC(=O)N1N=C(c2ccc(Nc3nc(Nc4ccccc4)nc(Nc4ccccc4)n3)cc2)CC1c1ccc(Cl)cc1 (stereo not given)	inactive	0.09 millimeter	inactive	696 µM (≈ 400 µg/mL)	696 µM (≈ 400 µg/mL)	696 µM (≈ 400 µg/mL)	696 µM (≈ 400 µg/mL)	inactive	inactive	inactive	inactive	inactive	696 µM (≈ 400 µg/mL)	696 µM (≈ 400 µg/mL)	0.08 millimeter	0.09 millimeter	696 µM (≈ 400 µg/mL)	696 µM (≈ 400 µg/mL)	inactive	inactive	inhibition zone (IZ) [14]: 0.07 millimeter; MBC [18]: 696 µM (≈ 400 µg/mL); MIC [18]: 348 µM (≈ 200 µg/mL); MBC [19]: 696 µM (≈ 400 µg/mL); MIC [19]: 696 µM (≈ 400 µg/mL); inhibition zone (IZ) [20]: inactive; inhibition zone (IZ) [21]: inactive; MBC [22]: 696 µM (≈ 400 µg/mL); MIC [22]: 348 µM (≈ 200 µg/mL); inhibition zone (IZ) [23]: 0.08 millimeter; inhibition zone (IZ) [24]: inactive; inhibition zone (IZ) [25]: inactive; inhibition zone (IZ) [26]: inactive; MBC [27]: 696 µM (≈ 400 µg/mL); MIC [27]: 696 µM (≈ 400 µg/mL); inhibition zone (IZ) [28]: inactive; inhibition zone (IZ) [29]: inactive; inhibition zone (IZ) [30]: inactive; inhibition zone (IZ) [31]: inactive; inhibition zone (IZ) [32]: inactive
N#Cc1c(-c2cccs2)cc(-c2ccc(Nc3nc(Nc4ccccc4)nc(Nc4ccccc4)n3)cc2)nc1N	inactive	0.09 millimeter	inactive	360 µM (≈ 199 µg/mL)	180 µM (≈ 99.7 µg/mL)	90 µM (≈ 49.8 µg/mL)	45 µM (≈ 24.9 µg/mL)	inactive	inactive	inactive	inactive	inactive	90 µM (≈ 49.8 µg/mL)	45 µM (≈ 24.9 µg/mL)	inactive	0.08 millimeter	180 µM (≈ 99.7 µg/mL)	90 µM (≈ 49.8 µg/mL)	inactive	0.08 millimeter	inhibition zone (IZ) [14]: 0.07 millimeter; MBC [18]: 90 µM (≈ 49.8 µg/mL); MIC [18]: 45 µM (≈ 24.9 µg/mL); MBC [19]: 180 µM (≈ 99.7 µg/mL); MIC [19]: 90 µM (≈ 49.8 µg/mL); inhibition zone (IZ) [20]: inactive; inhibition zone (IZ) [21]: inactive; MBC [22]: 90 µM (≈ 49.8 µg/mL); MIC [22]: 45 µM (≈ 24.9 µg/mL); inhibition zone (IZ) [23]: inactive; zone of inhibition at 10 µg/disc [24]: 7 mm; inhibition zone (IZ) [25]: inactive; inhibition zone (IZ) [26]: 0.04 millimeter; MBC [27]: 180 µM (≈ 99.7 µg/mL); MIC [27]: 90 µM (≈ 49.8 µg/mL); inhibition zone (IZ) [28]: inactive; inhibition zone (IZ) [29]: inactive; inhibition zone (IZ) [30]: 0.06 millimeter; inhibition zone (IZ) [31]: inactive; inhibition zone (IZ) [32]: inactive
N#Cc1c(-c2ccc([N+](=O)[O-])cc2)cc(-c2ccc(Nc3nc(Nc4ccccc4)nc(Nc4ccccc4)n3)cc2)nc1N	inactive	0.1 millimeter	inactive	676 µM (≈ 401 µg/mL)	676 µM (≈ 401 µg/mL)	676 µM (≈ 401 µg/mL)	338 µM (≈ 200 µg/mL)	inactive	inactive	inactive	0.09 millimeter	inactive	338 µM (≈ 200 µg/mL)	169 µM (≈ 100 µg/mL)	inactive	0.09 millimeter	676 µM (≈ 401 µg/mL)	676 µM (≈ 401 µg/mL)	inactive	0.07 millimeter	inhibition zone (IZ) ([14]; Salmonella enterica subsp. enterica serovar Typhimurium): inactive; MBC [18]: 676 µM (≈ 401 µg/mL); MIC [18]: 676 µM (≈ 401 µg/mL); MBC [19]: 338 µM (≈ 200 µg/mL); MIC [19]: 169 µM (≈ 100 µg/mL); inhibition zone (IZ) [20]: inactive; inhibition zone (IZ) [21]: inactive; MBC [22]: 676 µM (≈ 401 µg/mL); MIC [22]: 338 µM (≈ 200 µg/mL); inhibition zone (IZ) [23]: inactive; zone of inhibition at 10 µg/disc [24]: 6 mm; inhibition zone (IZ) [25]: inactive; inhibition zone (IZ) [26]: 0.04 millimeter; MBC [27]: 676 µM (≈ 401 µg/mL); MIC [27]: 338 µM (≈ 200 µg/mL); inhibition zone (IZ) [28]: inactive; inhibition zone (IZ) [29]: inactive; inhibition zone (IZ) [30]: inactive; inhibition zone (IZ) [31]: inactive; inhibition zone (IZ) [32]: inactive

Source: ChEMBL document CHEMBL1154716, “Synthesis of some new S-triazine based chalcones and their derivatives as potent antimicrobial agents” (2010)
